Measurements taken from ChEMBL document CHEMBL1154748, “4-Pyridylanilinothiazoles that selectively target von Hippel-Lindau deficient renal cell carcinoma cells by inducing autophagic cell death” (2010).
The source made the active and inactive calls. No cut-off for these calls is given here.

How the values were obtained:
RCC4 = assay: Induction of autophagy in VHL-null human RCC4 cells assessed as intracytoplasmic vacuoles at 5 uM after 24 h
[1] = Ratio of IC50 for human RCC4-VHL cells to IC50 for VHL-null human RCC4 cells; assay type: functional
In short: (§1)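 XTT read-out: 5000 cells/well plated, vehicle or drug added next day, 4-day exposure. Then phenol red-free medium with 0.3 mg/mL XTT, 20% FCS and 2.65 μg/mL N-methyldibenzopyrazine methyl sulfate, 1-2 h at 37 °C, absorbance at 450 nm. GI50 by linear interpolation; single determinations in triplicate. Ratio is the intraexperiment RCC4-VHL GI50 / RCC4 GI50.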

[2] = Growth inhibition of VHL-null human RCC4 cells after 4 days by XTT assay; assay type: functional; details: RCC4, 96 h
In short: as §1

SMILES | Activity (RCC4) | RatioGI50 [1] | GI50 [2]
Cc1cccc(Nc2nc(-c3ccncc3Cl)cs2)c1 | Active | >13.8 | 2900 nM
Cc1cccc(Nc2nc(-c3ccncc3C#CCO)cs2)c1 | Active | 11.9 | 240 nM
